A short description of data set [1]: Cytotoxicity against RSV RSS infected Hep2 cells by plaque assay. The format is cell-based. As to conditions: human, hep-2; call rule not given here.
The nature of data set [2]: Cytotoxicity against RSV RSS infected Hep2 cells by ELISA. It is filed as cell-based. Conditions: human, hep-2.
Data set [3] relates to Respiratory syncytial virus. The data set is described as follows: Antiviral activity against RSV RSS in Hep2 cells by XTT assay. It is filed as functional, organism-based, HEp-2. Conditions: for IC50: human respiratory syncytial virus, RSS, HEp-2. In short, it runs like this:
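HEp-2 cells infected with RSV RSS strain in the presence of compound, incubated 6 days at 37 °C. Residual viability was read by XTT metabolism to a coloured product, and IC50 was derived.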

A short description of data set [4]: Cytotoxicity against RSV RSS infected Hep2 cells by XTT assay. As to conditions: human, hep-2. It is filed as cell-based. The method, boiled down: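 Same XTT format (HEp-2 cells, 6 days at 37 °C, XTT read-out) run in parallel without virus. TD50 is the concentration giving 50% cell death in the absence of virus.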
Data set [5] deals with Respiratory syncytial virus. Briefly: Antiviral activity against RSV RSS in Hep2 cells by ELISA. It is filed as functional, organism-based, HEp-2. Conditions: for IC50: human respiratory syncytial virus, RSS, HEp-2. The method, boiled down: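 HEp-2 cells infected with RSV RSS strain and exposed to compound for 3 days at 37 °C. Monoclonal antibodies to RSV F, N and P proteins were detected with an enzyme-linked secondary antibody. Substrate conversion to a coloured product was read by optical density, and IC50 was derived.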

In data set [6] the test system is Respiratory syncytial virus. Briefly: Antiviral activity against RSV RSS in Hep2 cells by plaque assay. The format is functional, organism-based, HEp-2. As to conditions: for IC50: human respiratory syncytial virus, RSS, HEp-2. The method, boiled down:
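HEp-2 monolayers infected with RSV RSS strain and allowed 2 h adsorption. Compound was then added in medium with 0.6% agarose and incubated 5 days at 37 °C. Monolayers were fixed, the overlay removed, and plaques stained with methylene blue.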

Data set [7] in a line: Aqueous solubility at pH 7.0. The format is physicochemical.
The nature of data set [8]: Half life in rat at 5 mg/kg, po. Conditions: in vivo.
The next data set concerns the target Cytochrome P450 2C9 (Homo sapiens, UniProt P11712). The data set is described as follows: Inhibition of CYP2C9. The format is ADME. The method, boiled down: (§1)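 CYP inhibition was assessed as an effect on the metabolism of isoform-specific probe substrates for CYP3A4, 1A2, 2D6, 2C9 and 2C19.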
The next data set concerns the target Cytochrome P450 3A4 (Homo sapiens, UniProt P08684). Briefly: Inhibition of CYP3A4. The format is ADME. The method, boiled down:
as §1

The test system of data set [9] is Serum. Briefly: Protein binding in human serum. It is filed as ADME, cell-free.
The nature of data set [10]: Fraction unbound ligand in human serum. It is filed as ADME, cell-free.
The nature of data set [11]: in vivo. As to conditions: rat, plasma, iv, 5 mg/kg.
A short description of data set [12]: Half life in rat at 5 mg/kg, iv. As to conditions: in vivo.
The next data set has as its target T1, Cytochrome P450 1A2 (Homo sapiens, UniProt P05177).
T1 sequence (P05177 whole entry): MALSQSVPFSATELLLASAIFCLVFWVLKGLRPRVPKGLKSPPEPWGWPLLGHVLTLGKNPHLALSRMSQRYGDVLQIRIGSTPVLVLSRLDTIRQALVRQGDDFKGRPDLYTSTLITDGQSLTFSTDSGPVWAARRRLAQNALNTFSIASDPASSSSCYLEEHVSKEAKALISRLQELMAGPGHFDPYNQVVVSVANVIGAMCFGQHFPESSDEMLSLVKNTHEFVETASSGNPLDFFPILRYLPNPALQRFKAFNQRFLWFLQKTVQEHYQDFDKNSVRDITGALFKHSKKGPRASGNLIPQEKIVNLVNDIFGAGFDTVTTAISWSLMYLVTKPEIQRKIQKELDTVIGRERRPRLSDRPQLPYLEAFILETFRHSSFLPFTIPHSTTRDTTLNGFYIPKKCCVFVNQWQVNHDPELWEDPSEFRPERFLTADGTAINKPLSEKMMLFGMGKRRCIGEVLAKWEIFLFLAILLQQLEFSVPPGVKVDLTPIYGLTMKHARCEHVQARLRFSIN
Briefly: Inhibition of CYP1A2. The format is ADME. The method, boiled down:
as §1

Data set [13] can be described thus: in vivo. As to conditions: rat, plasma, po, 5 mg/kg.
For data set [14], the system named is Serum. The data set is described as follows: Protein binding in dog serum. It is filed as ADME, cell-free, Canis lupus familiaris.
The next data set deals with Cytochrome P450 2C19 (Homo sapiens, UniProt P33261). The data set is described as follows: Inhibition of CYP2C19. It is filed as ADME. In short, it runs like this:
as §1

Data set [15] in a line: Apparent permeability coefficient assessed using MDCK cells. Conditions: dog. It is filed as ADME, cell-based, Canis lupus familiaris.
Data set [16] is described as follows: Oral bioavailability in rat at 5 mg/kg, po in lipid based formulation. The format is ADME, organism-based. As to conditions: in vivo. In short, it runs like this:
(§2)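 Rat, oral dose of 5 mg/kg in a lipid-based formulation, n = 3. Bioavailability was calculated relative to the 5 mg/kg intravenous dose.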

Data set [17] is described as follows: Cmax in rat at 5 mg/kg, po. Conditions: in vivo. It is filed as ADME, organism-based. Set-up: dose 5 mg/kg, route oral. In short, it runs like this:
as §2

Data set [18] in a line: Fraction unbound ligand in rat serum. The format is ADME, cell-free.
Another data set concerns the target Cytochrome P450 2D6 (Homo sapiens, UniProt P10635). The data set is described as follows: Inhibition of CYP2D6. It is filed as ADME. In short, it runs like this: as §1
The nature of data set [19]: Cmax in rat at 5 mg/kg, iv. More on the design: dose 5 mg/kg, route intravenous. The format is ADME, organism-based. Conditions: in vivo. In short, it runs like this:
(§3)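 Rat, single intravenous dose of 5 mg/kg, n = 3. Parameters were derived from plasma concentrations.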

The nature of data set [20]: Oral bioavailability in rat at 5 mg/kg, po in 1% CMC suspension. It is filed as ADME, organism-based. Conditions: in vivo. The method, boiled down:
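Rat, oral dose of 5 mg/kg given as a suspension in 1% carboxymethylcellulose. Bioavailability was estimated relative to intravenous dosing.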

Data set [21] can be described thus: Fraction unbound ligand in dog serum. It is filed as ADME, cell-free, Canis lupus familiaris.
Data set [22] relates to Serum. The data set is described as follows: Protein binding in rat serum. The format is ADME, cell-free.
Data set [23] in a line: Volume of distribution in rat at 5 mg/kg, iv. As to conditions: in vivo, read-out: Vss. Set-up: dose 5 mg/kg, route intravenous. The format is ADME, organism-based. The method, boiled down: as §3

The text below walks through data of ChEMBL document CHEMBL1142977, “1,4-benzodiazepines as inhibitors of respiratory syncytial virus. The identification of a clinical candidate” (J Med Chem, 2007).

Converted amounts (≈) assume the structure as drawn.

Sequence of Cytochrome P450 2D6 (P10635 whole entry): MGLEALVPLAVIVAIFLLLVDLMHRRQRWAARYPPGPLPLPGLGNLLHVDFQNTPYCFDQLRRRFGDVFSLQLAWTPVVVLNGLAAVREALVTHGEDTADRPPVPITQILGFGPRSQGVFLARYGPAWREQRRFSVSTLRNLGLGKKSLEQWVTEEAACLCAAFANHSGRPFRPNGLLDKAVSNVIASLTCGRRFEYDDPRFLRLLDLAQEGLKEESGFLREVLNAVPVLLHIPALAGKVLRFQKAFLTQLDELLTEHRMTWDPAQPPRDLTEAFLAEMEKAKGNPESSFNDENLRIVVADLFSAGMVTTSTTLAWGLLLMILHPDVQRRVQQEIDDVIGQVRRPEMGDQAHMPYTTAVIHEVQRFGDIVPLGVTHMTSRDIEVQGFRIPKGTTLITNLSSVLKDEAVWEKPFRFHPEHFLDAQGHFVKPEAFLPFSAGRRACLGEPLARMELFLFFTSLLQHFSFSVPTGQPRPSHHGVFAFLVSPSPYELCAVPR
Sequence of Cytochrome P450 2C19 (P33261 whole entry): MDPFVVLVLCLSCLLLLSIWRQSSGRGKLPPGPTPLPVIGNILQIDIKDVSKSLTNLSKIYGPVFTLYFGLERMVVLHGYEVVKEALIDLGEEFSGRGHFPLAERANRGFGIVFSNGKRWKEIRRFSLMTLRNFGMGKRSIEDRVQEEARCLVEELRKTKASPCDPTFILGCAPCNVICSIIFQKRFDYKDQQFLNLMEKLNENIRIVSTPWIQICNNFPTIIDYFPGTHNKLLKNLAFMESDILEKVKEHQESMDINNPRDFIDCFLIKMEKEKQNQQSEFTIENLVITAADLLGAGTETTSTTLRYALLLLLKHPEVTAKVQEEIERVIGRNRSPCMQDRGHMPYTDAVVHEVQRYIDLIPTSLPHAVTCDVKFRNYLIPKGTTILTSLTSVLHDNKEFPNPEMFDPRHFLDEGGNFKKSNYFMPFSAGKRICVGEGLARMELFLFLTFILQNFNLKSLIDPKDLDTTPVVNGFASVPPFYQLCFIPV
Sequence of Cytochrome P450 3A4 (P08684 whole entry): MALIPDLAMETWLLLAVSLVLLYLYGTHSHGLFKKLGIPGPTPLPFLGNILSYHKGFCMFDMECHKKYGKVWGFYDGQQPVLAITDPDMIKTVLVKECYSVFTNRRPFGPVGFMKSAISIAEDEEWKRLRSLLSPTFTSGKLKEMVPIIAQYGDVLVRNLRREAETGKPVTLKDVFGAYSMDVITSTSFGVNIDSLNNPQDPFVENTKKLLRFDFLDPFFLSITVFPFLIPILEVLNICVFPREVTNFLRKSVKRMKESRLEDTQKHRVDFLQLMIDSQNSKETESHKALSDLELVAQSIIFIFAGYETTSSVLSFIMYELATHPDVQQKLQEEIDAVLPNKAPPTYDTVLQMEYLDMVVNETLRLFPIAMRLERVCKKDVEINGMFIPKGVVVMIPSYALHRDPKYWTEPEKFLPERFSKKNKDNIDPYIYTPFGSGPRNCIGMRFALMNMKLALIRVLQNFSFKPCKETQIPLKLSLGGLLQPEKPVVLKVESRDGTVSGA
Sequence of Cytochrome P450 2C9 (P11712 whole entry, canonical isoform): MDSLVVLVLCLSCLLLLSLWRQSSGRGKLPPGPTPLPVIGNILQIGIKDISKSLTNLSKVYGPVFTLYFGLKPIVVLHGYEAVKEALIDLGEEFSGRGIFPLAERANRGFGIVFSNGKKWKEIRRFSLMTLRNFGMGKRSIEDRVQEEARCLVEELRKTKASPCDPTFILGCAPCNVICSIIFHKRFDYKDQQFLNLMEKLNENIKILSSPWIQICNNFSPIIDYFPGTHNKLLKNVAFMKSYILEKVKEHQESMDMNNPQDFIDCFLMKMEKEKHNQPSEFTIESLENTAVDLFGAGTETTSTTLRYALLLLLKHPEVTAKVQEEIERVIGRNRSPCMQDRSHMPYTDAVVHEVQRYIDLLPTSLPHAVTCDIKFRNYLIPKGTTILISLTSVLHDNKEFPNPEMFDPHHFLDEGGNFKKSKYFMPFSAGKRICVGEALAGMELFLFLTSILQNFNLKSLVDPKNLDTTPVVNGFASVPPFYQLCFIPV

`O=C(Nc1ccccc1F)NC1N=C(c2ccccc2)c2ccccc2NC1=O` (stereo not given): the Activity result in data set [1], in data set [2] and in data set [4] was “Non-toxic” throughout. Also, in [3], the TD50 is >50 µM. Moreover, the IC50 in [3] turned out to be 27800 nM.

With `O=C(NC1N=C(c2ccccc2)c2ccccc2NC1=O)C1CCCCC1` (stereo not given), in [3], the TD50 was >50 µM and the 50% inhibitory concentration (IC50) was 12600 nM.

For `COc1cc([N+](=O)[O-])ccc1C(=O)N[C@H]1N=C(c2ccccc2)c2ccccc2NC1=O`, the TD50 in [3], in data set [5] and in data set [6] was >50 µM in each case. The IC50 is 900 nM in [3], 1000 nM in data set [5] and 500 nM in data set [6].

`O=C(N[C@H]1N=C(c2ccccc2)c2ccccc2NC1=O)c1cc(Cl)ccc1N1CCS(=O)(=O)CC1`: in data set [3], the TD50 is >50 µM and it took 2200 nM to reach half-maximal inhibition (IC50).

Regarding `O=C(N[C@H]1N=C(c2ccccc2)c2ccccc2NC1=O)c1ccc(F)cc1N1CCCCC1`, in data set [3], the TD50 is >50 µM and inhibition was half-maximal at 7500 nM (IC50).

Turning to `O=C(N[C@H]1N=C(c2ccccc2)c2ccccc2NC1=O)c1cc(F)ccc1N1CCS(=O)(=O)CC1`, in data set [3], the TD50 is >50 µM and it took 700 nM to reach half-maximal inhibition (IC50).

For `CCNC(=O)CN1C(=O)[C@@H](NC(=O)Nc2ccccc2F)N=C(c2ccccc2)c2ccccc21`, in data set [3], the TD50 is >50 µM and the IC50 is > 50000 nM.

Regarding `O=C(N[C@H]1N=C(c2ccccc2)c2ccccc2NC1=O)c1ccc(N2CCOCC2)cc1Cl`, the TD50 in data set [3], in data set [5] and in [6] was >50 µM throughout. Moreover, the IC50 in data set [3] came to 1400 nM; in data set [5] it was 1500 nM; in data set [6], 800 nM. The solubility in [7] was 0.9 µg/mL (≈ 1.89 µM).

In the case of `O=C(N[C@H]1N=C(c2ccccc2)c2ccccc2NC1=O)C1CCCCC1`, in data set [3], the TD50 was >50 µM and the IC50 amounted to 3300 nM.

As to `O=C(Nc1ccccc1F)N[C@@H]1N=C(c2ccccc2)c2ccccc2NC1=O`, the Activity result in data set [1], in [2] and in [4] was “Non-toxic” each time. Besides, the TD50 in [3] is >50 µM. This compound registered a 50% inhibitory concentration (IC50) in [3] of 27800 nM.

On to `O=C(CN1C(=O)[C@@H](NC(=O)Nc2ccccc2F)N=C(c2ccccc2)c2ccccc21)Nc1ccncc1`, for which, in data set [3], the TD50 was >50 µM and half-maximal inhibition (IC50) required 14200 nM.

With `COc1cc([N+](=O)[O-])ccc1C(=O)N[C@@H]1N=C(c2ccccc2)c2ccccc2NC1=O`, in data set [3], the TD50 was >50 µM and half-maximal inhibition (IC50) was put at 21200 nM.

For `O=C(N[C@H]1N=C(c2ccccc2)c2ccccc2NC1=O)c1cccnc1N1CCOCC1`, in [3], the TD50 is >50 µM and the IC50 was found to be 2900 nM.

Consider `O=C(Nc1ccccc1F)N[C@H]1N=C(c2ccccc2)c2ccccc2N(CC(=O)N2CCOCC2)C1=O`, for which, in data set [3], the TD50 is >50 µM and the IC50 was > 50000 nM.

With `O=C(N[C@@H]1N=C(c2ccccc2)c2ccccc2NC1=O)C1CCCCC1`, in [3], the TD50 was >50 µM and the concentration for half-maximal inhibition (IC50) was > 50000 nM.

Consider `COc1cc([N+](=O)[O-])ccc1C(=O)NC1N=C(c2ccccc2)c2ccccc2NC1=O` (stereo not given), for which, in data set [3], the TD50 was >50 µM and half-maximal inhibition (IC50) was put at 2000 nM.

`COc1cc(S(C)(=O)=O)ccc1C(=O)N[C@H]1N=C(c2ccccc2)c2ccccc2NC1=O`: the TD50 in data set [3], in [5] and in data set [6] was >50 µM throughout. Further, the IC50 was determined as 500 nM in data set [3], 600 nM in data set [5] and 500 nM in data set [6]. For the same compound, in [7], the solubility turned out to be 22 µg/mL (≈ 47.5 µM).

For the compound `O=C(Nc1ccccc1F)N[C@H]1N=C(c2ccccc2)c2ccccc2NC1=O` [RSV-604], the half-life in data set [8] was 2.6 h; in [12], 3.8 h. Besides, the Activity result at Cytochrome P450 2C9 is on record as “Not Active”; at Cytochrome P450 3A4, “Not Active”; with Serum [9], 95%; in [1], “Non-toxic”; at Cytochrome P450 1A2, “Not Active”; in data set [2], “Non-toxic”. In addition, the Activity in the data set with Serum [14] is 95%; on Cytochrome P450 2C19 it was “Not Active”; at Cytochrome P450 2D6 it was “Not Active”; in [4], “Non-toxic”; in the data set with Serum [22], 95%. For the same compound, the fraction unbound in data set [10], in data set [18] and in [21] was 0.05 throughout. Moreover, the results for the AUC(0-inf) in the data set “in vivo [11]” and in the data set “in vivo [13]” were 11700 ng·h/mL and 10900 ng·h/mL, respectively. Moreover, the TD50 in data set [3], in data set [5] and in [6] was >50 µM in each case. The 50% inhibitory concentration (IC50) in data set [3] came out at 900 nM; in data set [5] it was 1400 nM; in data set [6] it was 700 nM. Further, the apparent permeability coefficient (Papp) in data set [15] is 13 ×10⁻⁶ cm/s. The results for the bioavailability in [16] and in data set [20] were > 90% and < 40%, respectively. For the same compound, the Cmax was 910 ng/mL in [17] and 3300 ng/mL in [19]. Besides, the solubility in data set [7] was 4.1 µg/mL (≈ 10.6 µM). Moreover, in [23], the Vd was determined as 2.2 L/kg.
